Reference: the EternaBench riboswitch data

Tested on: MS2 coat protein
Assay: apparent Kd, MS2 coat protein; higher = weaker binding; RNA-MaP array; FMN 200 µM where present
Procedure, shortened: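 On Illumina sequencing-chip clusters, designs were transcribed by stalled E. coli RNA polymerase and titrated with SNAP-549-labelled MS2 coat protein (0.7 or 1.5 nM, doubling to 3 µM), without and then with constant ligand, in 100 mM Tris-HCl pH 7.5, 80 mM KCl, 4 mM MgCl2, BSA, DTT, yeast tRNA and Tween-20. Apparent Kd is the median of filtered per-cluster curve fits to green signal normalised to red-channel RNA signal and control-cluster median Fmax.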

[1] = designed as: OFF switch for flavin mononucleotide, no ligand
[2] = ligand present: flavin mononucleotide, designed as: OFF switch for flavin mononucleotide
[3] = designed as: ON switch for flavin mononucleotide, no ligand
[4] = ligand present: flavin mononucleotide, designed as: ON switch for flavin mononucleotide

Sequence | apparent Kd [1] | apparent Kd [2] | apparent Kd [3] | apparent Kd [4]
UUAUAUAGGUAGGAUAUCGAUAUUAAUUAUUAUCGAGAAGGGUCUACAUGAGGAUCACCCAUGUUAGCAUGUAU | 28.9 nM | 32.9 nM |  | 
UUAUGAGAGCAGGAUAUCUUAUAUUUUUAUUAAAGAGAAGGGCUCACAUGAGGAUCACCCAUGUGGUCCUAGAU | 55.9 nM | 598 nM |  | 
UUAUGCUGAGAGAAGGUUCAAACUACAUAUUGCACACAUGAGGAUCACCCAUGUUGGUGAAUAAGAAAGGAUAUUUUACUGUAU | 20.1 nM | 16.9 nM |  | 
UUAUGCUGAGAGAAGGUUCAAACUACAUAUUGCAUACAUGAGGAUCACCCAUGUUGGUGAAUAAGAAAGGAUAUUUUACUGUAU | 86.6 nM | 63.1 nM |  | 
UUAUGGCUAGGAUAUGCACGUGCAUGUUCAAGUCAAAGAAGACAUGAGGAUCACCCAUGUAGAAGGAGCGGUAC | 37.8 nM | 24.2 nM |  | 
UUAUGUGGCGUAGGAUAUCAUUAGAUUUGUAAUUUAAUUGUAAUUUCCAUAUGAGAAGGACGUAUACAUGAGGAUCACCCAUGU | 14.8 nM | 17.7 nM |  | 
UUAUUAAGUGUGAGGAUAUGCUGGUCCUUGGAUCAGCAGAAGGCACAUGAGGAUCACCCAUGUACUUUAUAAAU | 15.7 nM | 46.6 nM |  | 
UUAUUAUAUGUAGGAUAUGCAUAUUACUAUUGUGCAGAAGGACAUGAGGAUCACCCAUGUAUAUUAUUAUUAUAUAUUAUAUAU | 15.8 nM | 15.7 nM |  | 
UUAUUAUAUGUAGGAUAUGCAUAUUAGUAUUGUGCAGAAGGACAUGAGGAUCACCCAUGUAUAUUAUUAUUAUAUAUUAUAUAU | 14.6 nM | 21.4 nM |  | 
UUAUUAUAUGUAGGAUAUGCAUAUUAUUAUUAUGCAGAAGGACAUGAGGAUCACCCAUGUAUAUUAUUAUUAUAUGUUAUAUAU | 25.5 nM | 36.9 nM |  | 
UUAUUUAGGUAGGAUAUCGAUACUAAUUACUAUCGAGAAGGGUCUACAUGAGGAUCACCCAUGUUAGCAUGUUU | 27.2 nM | 25.5 nM |  | 
UUAUUUAGGUAGGAUAUCGAUACUAAUUAUUAUCGAGAAGGGUCUACAUGAGGAUCACCCAUGUUAGCAUGUUU | 28 nM | 27.7 nM |  | 
UUAUUUAUACAAGGAUAUCAAUUAUAUACACAUCCUACAUGAGGAUCACCCAUGUUUUAUUUUUUUGAGAAGGUGUAUUGUCGG |  |  | 21.2 nM | 27.6 nM
UUAUUUAUGCAAGGAUAUCAAUUAUAUACAAAUCCAACAUGAGGAUCACCCAUGUUUUAUUUUUUUGAGAAGGUGUAUUGUCAG |  |  | 36.1 nM | 40.5 nM
UUAUUUUUACAGAAGGUUUAAUAAUAUGUAUGAGAAGGAUAUGUAACAUGAGGAUCACCCAUGUUUUAUUUAUAUGAGGUUCGU | 15.3 nM | 12.5 nM |  | 
UUCAAAUUCGUAGGAUAUGUAUAAAUUUUCUACAUGAGGAUCACCCAUGUUUCCAUUUUAAAUUGACAGAAGGACGUAAUCUAA |  |  | 30 nM | 9.73 nM
UUCAGCUCGACAGGAUAUACAUCACUGCUUCGGCAGUGUAUCUUAAUAACAUGAGGAUCACCCAUGUAGAAGGGUCGAGCUGAA | 17.9 nM | 31.4 nM |  | 
UUCAGCUCGUCAGGAUAUACGUCACUGCUUCGGCAGUGUGGUAAGAUCACAUGAGGAUCACCCAUGUAGAAGGGACGAGCUGAA | 12.5 nM | 254 nM |  | 
UUCAGCUCGUGAGGAUAUACAUGUGCUGGAAACAGCACUAAAGUUUUCACAUGAGGAUCACCCAUGUAGAAGGCACGAGCUGAG | 15.6 nM | 34.5 nM |  | 
UUCAGCUCGUGAGGAUAUACAUGUGCUGGAAACAGCAUUAAAUAAUUCACAUGAGGAUCACCCAUGUAGAAGGCACGAGCUGAG | 17 nM | 34.4 nM |  | 
UUCAGGGAUCAAGGAUAUCUAUAAACAUGCGGACAUGAGGAUCACCCAUGUUGAUUACCCAUGUGGGAGAAGGUGAACAUGAGG |  |  | 44.7 nM | 20.6 nM
UUCAGGGAUCAAGGAUAUCUAUAUUCAUGAGGACAUGAGGAUCACCCAUGUUGAUUACCCAUGAGGGAGAAGGUGAACAUGAGG |  |  | 44.2 nM | 18.7 nM
UUCGCUAAGGUGUAGCGAGGCUCGCAAGAAGGGUGAUGCACAUGAGGAUCACCCAUGUAAGCCUUACAGGAUAUUGCUUGCCGA |  |  | 509 nM | 40.7 nM
UUCGGACUAUCAGGAUAUGGUGUAGCCUAGUAAAGGACAUGAGGAUCACCCAUGUACCAUUGGUACCAGAAGGGAUGAUCCUAC |  |  | 29.9 nM | 24.9 nM
UUCUCGAUGUAGAAGGCCGCGUCCGGCUCACGCGGAGGAUAUACAUGAGGAUCACCCAUGUGUCUGUGGCUUAUAAGGUACGGA | 98.8 nM | 67.7 nM |  | 
UUCUUUCCUCAUGUACAUGAGGAACAUGAGGAUCACCCAUGUAGAAGGAUUUCCAUUAAAUUAAAAUAGGAUAUACAUAUAUUU | 18.6 nM | 16.7 nM |  | 
UUGAACAUAGGAUAUAGUUGUUUGUACAUGAGGAUCACCCAUGUUAGGGAUGUUUUGUUUCUAGAAGGAUGUUGAU | 170 nM | 80.3 nM |  | 
UUGAAGAUAGGAUAUACGAGGAGAGGAGAGAGAAGGUGAGGACAUGAGGAUCACCCAUGUAGAAGGAUCAGGAA | 81.5 nM | 62.5 nM |  | 

Sequence | apparent Kd [1] | apparent Kd [2] | apparent Kd [3] | apparent Kd [4]
UUGAAGUCAUCAGGAUAUAGUAUUAAAGACAUUUAUAUUUUCAAACAUGAGGAUCACCCAUGUCGCUAGAAGGGAUUAUAGAUU | 49.1 nM | 44.9 nM |  | 
UUGAAUUAUAAGGAUAUGGGAGUCGAUAGACACCCAGAAGGUAUAACAUGAGGAUCACCCAUGUGUCCUAUCUU | 22.2 nM | 23.4 nM |  | 
UUGAAUUUAAACAUGAGGAUCACCCAUGUGUCAUAGUUGACAUAGGAUAUGCUUAUACUUUGAAAGCAGAAGGAUGACGAUACU |  |  | 41.3 nM | 10.1 nM
UUGAGGUGCAAGAAGGAUCACAUGAGGAUCACCCAUGUAAUAUAAAGUCUCGAGAUUUUAUAUUGAUAGGAUAUUGCACCGAAC |  |  | 42.2 nM | 6.26 nM
UUGAGGUGCAAGAAGGGUCACAUGAGGAUCACCCAUGUCAUGUGAAGUCUCGAGAUUUUAUGUGGAUAGGAUAUUGCACCGAAC |  |  | 203 nM | 113 nM
UUGCAGUGCGGGUAGGAUAUGUAGGGUGGUACAUGAGGAUCACCCAUGUAUCCACCCUUCGACCGGCAGAAGGGCCUGUCACCGC |  |  | 15.2 nM | 14.8 nM
UUGCCUCAGAACAUGAGGAUCACCCAUGUGCUGCGGGCAACGUAGGAUAUGAUGGUUUGAUACCAUCAGAAGGAUGAUGGUACC |  |  | 5.4 nM | 5.21 nM
UUGCCUGCGUGUCGCCGGUUUGGACAGGAUAUCCACAUGAGGAUCACCCAUGUCUAACAAAAUACGGAGAAGGGUCCUAGCGGU |  |  | 39 nM | 6.55 nM
UUGCUCAAAUGGGCAGGGACCUCACAUGAGGAUCACCCAUGUCAGGAUAUCCUAGUUUGGACGUAGGAGAAGGGACAGAGUAUC | 227 nM | 171 nM |  | 
UUGGACGUCGUAGGAUAUGUAGGAAAUUCCUACAUGAGGAUCACCCAUGUUGACAUGGAAGAAGGACAGAAGGACGAUGUCCAU |  |  | 262 nM | 12.4 nM
UUGGACGUCGUAGGAUAUGUAGGACAUUCCUACAUGAGGAUCACCCAUGUUGACAUGGAAGAAGGACAGAAGGACGAUGUCCAU |  |  | 152 nM | 10.6 nM
UUGGACGUCGUAGGAUAUGUAGGAUAUCCCUACAUGAGGAUCACCCAUGUUGACAUGGAAGAAGGACAGAAGGACGAUGUCCAU |  |  | 105 nM | 11.8 nM
UUGGACGUCGUAGGAUAUGUAGGAUAUGCCUACAUGAGGAUCACCCAUGUUGACAUGGAAGAAGGACAGAAGGACGAUGUCCAU |  |  | 108 nM | 6.64 nM
UUGGACGUCGUAGGAUAUGUAGGAUAUUCCUACAUGAGGAUCACCCAUGUUGACAUGGAAGAAUGACAGAAGGACGAUGUCCAU |  |  | 712 nM | 11.8 nM
UUGGACGUCGUAGGAUAUGUAGGGUAUUCCUACAUGAGGAUCACCCAUGUUGACAUGGAAGAAGGACAGAAGGACGAUGUCCAU |  |  | 183 nM | 4.94 nM
UUGGAGUUCGUAGGAUAUGUAGGAUAUUCCUACAUGAGGAUCACCCAUGUUGACAUGGAGGAAGGACAGAAGGACGAGCUCCAU |  |  | 206 nM | 225 nM
UUGGAUGUCGUAGGAUAUGUAGGAUAUUCCUACAUGAGGAUCACCCAUGUUGACAUGGAAGAAGGACAGAAGGACGAUGUCCAU |  |  | 209 nM | 5.03 nM
UUGUACGUCGUAGGAUAUGUAGGAUAUUCCUACAUGAGGAUCACCCAUGUUGACAUGGAAGAAGGACAGAAGGACGAUGUCCAU |  |  | 429 nM | 7.83 nM
UUGUGAGAGCAGGAUAUCUUAUUUUUUUUUUGUGGAGAAGGGCUGACAUGAGGAUCACCCAUGUGGUCCUAGAU | 28.4 nM | 33.5 nM |  | 
UUGUUAUAUGUAGGAUAUGCGUAUUAUUAUUAUGCAGAAGGACAUGAGGAUCACCCAUGUAUAUUAUUAUUAUAUAUUAUAUAU | 27.9 nM | 43.7 nM |  | 
UUGUUGUAUGUAGGAUAUGCAUGUUAUUAUUAUGCAGAAGGACAUGAGGAUCACCCAUGUGUAUUAUUAUUAUAUAUUAUAUAU | 20.9 nM | 23.3 nM |  | 
UUGUUUUUUGAGGAUAUGCGACGUUUUUUCGUCGUAGAAGGCGAUACAUGAGGAUCACCCAUGUUUAUGGGCAU | 124 nM | 169 nM |  | 
UUUAACAGAGGAUAUGCGAAUAAAUAAAACUUUUUUUUUUAACAUGAGGAUCACCCAUGUAGAAGGCUGAUUUU | 45.7 nM | 47.7 nM |  | 
UUUACAUGAGGAUCACCCAUGUAUGUCACCCAUGUGUGUAAUCAGGAUAUGAUAUCAAUAAUAAAUUAGAAGGGAUAACAUGAG |  |  | 59.5 nM | 75.1 nM
UUUACAUGAGGAUCACCCAUGUCUGUCACACGUAUGUGCAAUCAGGAUAUGAUCUCAAGAAUGAAUUAGAAGGGAUAAAGAGAA |  |  | 212 nM | 250 nM
UUUACAUGAGGAUCACCCAUGUUUAGAAAGAUUGGUUUAGGUGAGGAUAUACAUGAUAAUGAAUUGUAGAAGGCACUGGGUACA |  |  | 30.1 nM | 24 nM
UUUAGUUCAGGAUAUGUAGAUUUUAACAUGAGGAUCACCCAUGUAGAUCCUGAAUUAACUACAGAAGGGAACAUUU | 19.8 nM | 88.6 nM |  | 
